The results in this text go back to ChEMBL document CHEMBL1124344, “5-Piperazinylalkyl-2(3H)-oxazolones with neuroleptic activity” (J Med Chem, 1989).

One may read the ED50 as the midpoint of the dose-response relation. One may read the LD50 as the dose at which mortality reaches 50%. Lower therefore signals greater toxicity. Broadly, the inhibition in vivo is the share of the control response that was lost under treatment. A lower inhibition in vivo goes with a response near the control.

The structures appear in SMILES notation.

For series [1], the system named is Mus musculus. The series is described as follows: Inhibition of amphetamine-induced hypermobility in mice following p.o. administration. Type of series: functional. As to conditions: po. The gist of the method: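 Compounds were given orally to male mice (gum arabic suspension, 10 mL/kg, fasted) in groups of five. Amphetamine 4 mg/kg ip followed 30 min later. After another 10 min, motility was recorded for 15 min with a photocell actophotometer. ED50, by probit analysis, is the dose giving 50% reduction against controls.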

Series [2] deals with Mus musculus. In words: Inhibition of spontaneous motor activity in mice, by administering perorally. The format is functional. Particulars: po. The gist of the method: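 Mice in groups of five were dosed orally with gum arabic suspensions at 10 mL/kg after an overnight fast, with a vehicle control group. Locomotion was counted for 10 min in a photocell activity cage, in at least two groups per dose. ED50, by probit analysis, is the dose giving 50% inhibition against controls.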

Series [3] is described as follows: Lethal dose in mice (LD50) following i.p. dosing. Type of series: toxicity, organism-based. Particulars: mouse, in vivo, ip. In short, it runs like this:
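Acute toxicity tested in mice by the intraperitoneal route. LD50 is the dose killing 50% of treated mice, computed by Finney probit analysis; values are approximate.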

The test system of series [4] is Rattus norvegicus. The series is described as follows: Antagonistic activity against apomorphine-induced stereotypy in rats, by administering perorally at a dose of 50 mg/kg. The format is functional. As to conditions: route oral. The gist of the method: (§1)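 Male rats fasted overnight and given oral doses in arabic gum suspension (10 mL/kg) 1 h, or 1 and 5 h, before challenge. Apomorphine 3 mg/kg iv, with stereotypy observed 20 min later. ED50 is the dose inhibiting stereotypy in 50% of rats, per Janssen's method. Parenthetical entries give the maximal dose and percent activity.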

In series [5] the test system is Rattus norvegicus. The series is described as follows: Activity to evoke catalepsy in rats, by administering perorally at a dose of 50 mg/kg. Type of series: functional. As to conditions: route oral. The gist of the method: (§2)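 Rats fasted overnight and given oral doses in arabic gum suspension (10 mL/kg), 1 h before screening or 1 and 5 h before profile testing. Forelegs placed on a horizontal bar 7 cm high, three times at 5-min intervals. Immobility of at least 15 s counts as catalepsy. ED50 is the dose giving catalepsy in 50% of rats, by probit analysis. Parenthetical entries give the maximal dose and percent activity.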

For series [6], the system named is Rattus norvegicus. In words: Antagonistic activity against apomorphine-induced stereotypy in rats, by administering perorally at a dose of 150 mg/kg. Type of series: functional. Particulars: route oral. The gist of the method: as §1
For series [7], the system named is Rattus norvegicus. In words: Activity to evoke catalepsy in rats, by administering perorally at a dose of 150 mg/kg. The format is functional. As to conditions: route oral. The gist of the method:
as §2

The test system of series [8] is Mus musculus. The series is described as follows: Antagonistic activity against amphetamine-induced Hypermobility in mice, by administering perorally at a dose of 20 mg/kg. The format is functional. Particulars: route oral. In short, it runs like this: (§3)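 Male mice in groups of five, fasted overnight, given oral drug in arabic gum suspension (10 mL/kg) 1 or 5 h ahead. Amphetamine 4 mg/kg ip given 30 min after drug. Ten minutes later locomotion is recorded for 15 min in a photocell actophotometer. ED50 is 50% reduction versus control hypermotility, by probit analysis. Parenthetical entries give the maximal dose and percent activity.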

Series [9] deals with Rattus norvegicus. The series is described as follows: Antagonistic activity against apomorphine-induced stereotypy in rats, by administering perorally at a dose of 20 mg/kg. Type of series: functional. As to conditions: route oral. In short, it runs like this:
as §1

Series [10] relates to Rattus norvegicus. In words: Activity to evoke catalepsy in rats, by administering perorally at a dose of 20 mg/kg. Type of series: functional. Particulars: route oral, read-out: Inhibition. The gist of the method: as §2
Series [11] relates to Rattus norvegicus. The series is described as follows: Activity to evoke catalepsy in rats, by administering perorally. The format is functional. Particulars: po. The gist of the method: as §2
Series [12] has as its system Rattus norvegicus. In words: Antagonistic activity against apomorphine-induced stereotypy in rats, by administering perorally. As to conditions: po. The format is functional. In short, it runs like this:
as §1

The subject of series [13] is Rattus norvegicus. The series is described as follows: Antagonistic activity against apomorphine-induced stereotypy in rats, by administering perorally at a dose of 100 mg/kg. The format is functional. Particulars: route oral. In short, it runs like this:
as §1

The subject of series [14] is Rattus norvegicus. In words: Activity to evoke catalepsy in rats, by administering perorally at a dose of 100 mg/kg. Type of series: functional. Particulars: route oral, read-out: Inhibition. In short, it runs like this:
as §2

In series [15] the test system is Mus musculus. In words: Antagonistic activity against amphetamine-induced Hypermobility in mice, by administering perorally at a dose of 100 mg/kg. Type of series: functional. Particulars: route oral. The gist of the method: as §3
The test system of series [16] is Mus musculus. In words: Inhibition of spontaneous motor activity in mice, by administering perorally at a dose of 100 mg/kg. As to conditions: route oral. The format is functional. The gist of the method: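 Mice fasted overnight, then dosed orally with compound (weighed as base) suspended in arabic gum, 10 mL/kg, with vehicle controls; 1 h pretreatment for screening tests, 1 or 5 h for others. Groups of five; locomotor activity counted 10 min in photocell activity cage, at least two groups per dose. ED50 = dose giving 50% inhibition versus controls, by probit analysis.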

For `COc1cccc(N2CCN(CCc3oc(O)nc3-c3ccc(F)cc3)CC2)c1`, the ED50 in the series on Mus musculus [1] was found to be 7.6 mg/kg; in the series on Mus musculus [2], 10.8 mg/kg. For the same compound, in [3], the LD50 turned out to be 500 mg/kg. Also, the values for the inhibition in vivo at 50 mg/kg with Rattus norvegicus [4] and with Rattus norvegicus [5] were 0% and 30%, respectively.
In the case of `O=C(c1ccccc1)n1c(-c2ccc(F)cc2)c(CCN2CCN(c3ccccc3)CC2)oc1=O`, the ED50 came to 9.3 mg/kg in the series on Mus musculus [1] and 4 mg/kg with Mus musculus [2]. Moreover, the LD50 in [3] was 750 mg/kg. The results for the inhibition in vivo at 150 mg/kg in the series on Rattus norvegicus [6] and in the series with Rattus norvegicus [7] were 40% and 0%, respectively.
Compound `Oc1nc(-c2ccc(F)cc2)c(CCN2CCN(c3cccc(Cl)c3Cl)CC2)o1` yielded an ED50 in the series with Mus musculus [2] of 12.5 mg/kg. In addition, the values for the inhibition in vivo at 20 mg/kg with Mus musculus [8] and in the series on Rattus norvegicus [9] were 69% and 0%, respectively. In [3], this compound had an LD50 of 90 mg/kg. Besides, in the series on Rattus norvegicus [10], the percent of rats showing catalepsy at 20 mg/kg was 0%.
With `Oc1nc(-c2ccccc2)c(CCN2CCN(c3ccccc3)CC2)o1`, the ED50 in the series on Mus musculus [1] worked out at 51 mg/kg; in the series on Mus musculus [2] it was 60 mg/kg; in the series on Rattus norvegicus [11], 63 mg/kg; in the series with Rattus norvegicus [12], 200 mg/kg. In addition, the LD50 in series [3] is more than 1000 mg/kg.
In the case of `CC(=O)n1c(-c2ccc(F)cc2)c(CCN2CCN(c3ccccc3)CC2)oc1=O`, the ED50 worked out at 4.7 mg/kg with Mus musculus [1], 2.7 mg/kg with Mus musculus [2], 30.5 mg/kg with Rattus norvegicus [11] and 44 mg/kg in the series with Rattus norvegicus [12]. This compound also registered an LD50 in series [3] of 350 mg/kg.
With `Oc1nc(-c2ccc(Cl)cc2)c(CCN2CCN(c3ccccn3)CC2)o1`, the ED50 in the series on Mus musculus [1] worked out at 14.3 mg/kg; in the series with Mus musculus [2] it was 14.1 mg/kg; with Rattus norvegicus [11] it was 47 mg/kg. This compound also registered an LD50 in series [3] of 375 mg/kg. Besides, in the series with Rattus norvegicus [4], 50 mg/kg produced 0% inhibition in vivo.
Take `Oc1nc(-c2ccc(F)cc2)c(CCN2CCN(c3cccc(C(F)(F)F)c3)CC2)o1`: the ED50 amounted to 11.6 mg/kg in the series on Mus musculus [1] and 16.9 mg/kg with Mus musculus [2]. Besides, the LD50 in [3] was more than 1000 mg/kg. Moreover, the inhibition in vivo at 100 mg/kg with Rattus norvegicus [13] was 0%. Besides, the percent of rats showing catalepsy at 100 mg/kg in the series on Rattus norvegicus [14] was found to be 0%.
With `COc1ccccc1N1CCN(CCc2oc(=O)n(C(C)=O)c2-c2ccc(F)cc2)CC1`, the ED50 with Mus musculus [1] came out at 3.5 mg/kg; in the series with Mus musculus [2], 4.3 mg/kg; in the series on Rattus norvegicus [11] it was 30 mg/kg; with Rattus norvegicus [12] it was 14.5 mg/kg. This compound came in with an LD50 in series [3] of 190 mg/kg.
`Oc1nc(-c2ccc(Cl)cc2)c(CN2CCN(c3ccccc3)CC2)o1`: the values for the inhibition in vivo at 100 mg/kg in the series with Mus musculus [15], in the series on Mus musculus [16] and with Rattus norvegicus [13] were 0%, 15% and 0%, respectively. Besides, in series [3], the LD50 was more than 1000 mg/kg. Moreover, the percent of rats showing catalepsy at 100 mg/kg with Rattus norvegicus [14] worked out at 0%.
Take `CC(=O)n1c(-c2ccc(F)cc2)c(CCN2CCN(c3cc(Cl)cc(Cl)c3)CC2)oc1=O`: the ED50 was found to be 2.7 mg/kg in the series on Mus musculus [1] and 4.5 mg/kg in the series with Mus musculus [2]. Further, the LD50 in [3] was found to be 1000 mg/kg. In addition, testing at 100 mg/kg in the series with Rattus norvegicus [13] gave an inhibition in vivo of 10%. The percent of rats showing catalepsy at 100 mg/kg with Rattus norvegicus [14] was 0%.
With `Oc1nc(-c2ccc(F)cc2)c(CCN2CCN(c3cc(Br)cc(Br)c3)CC2)o1`, the ED50 in the series with Mus musculus [1] was 5.4 mg/kg; with Mus musculus [2], 15 mg/kg. Besides, the LD50 in series [3] came to 1000 mg/kg. Also, in the series on Rattus norvegicus [13], the inhibition in vivo at 100 mg/kg was 0%. Further, the percent of rats showing catalepsy at 100 mg/kg in the series on Rattus norvegicus [14] was found to be 0%.
In the case of `Cn1c(-c2ccc(F)cc2)c(CCN2CCN(c3ccccc3)CC2)oc1=O`, the figures for the ED50 in the series with Mus musculus [1], in the series on Mus musculus [2] and with Rattus norvegicus [12] were 21 mg/kg, 19.5 mg/kg and 112 mg/kg, respectively. The LD50 in series [3] turned out to be 750 mg/kg. Also, the percent of rats showing catalepsy at 100 mg/kg with Rattus norvegicus [14] amounted to 0%.
On to `Oc1nc(-c2ccc(F)cc2)c(CCN2CCN(c3ccc(Cl)c(Cl)c3)CC2)o1`, for which the results for the inhibition in vivo at 100 mg/kg in the series on Mus musculus [15], in the series with Mus musculus [16] and with Rattus norvegicus [13] were 62%, 21% and 0%, respectively. Besides, the LD50 in [3] is 1000 mg/kg. The percent of rats showing catalepsy at 100 mg/kg with Rattus norvegicus [14] turned out to be 0%.
